Assay results of several laboratories.
Lines come from different studies, so protocols differ.

SMILES	target or system	assay	system	conditions	quantity	result
O=C1O[C@H]([C@@H](O)CO)C(O)=C1O		ABTS scavenging			IC50	4.24 µg/mL
COc1cccc(C2NCCc3cc(O)c(O)cc32)c1O (stereo not drawn)		ABTS scavenging		10 min, dark	IC50	8.51 µM
CCCCCCCCCCCCCCCCCCOc1cccc(CC(=O)OCC[N+](C)(C)C)c1	NCI-H522	cell growth or viability, SRB		10 µM	inhibition	13.3%
Oc1cc2c(cc1O)C(CCc1ccccc1)NCC2 (stereo not drawn)		ABTS scavenging		10 min, dark	IC50	8.09 µM
O=C1O[C@H]([C@@H](O)CO)C(O)=C1O		ABTS scavenging		20 min	IC50	54.5 µg/mL
c1ccc(Oc2ccc(Nc3c4c(nc5ccccc35)CCC4)cc2)cc1	Leishmania donovani	parasite growth	THP-1	intracellular, amastigote	IC50	0.57 µM
Oc1ccc(C2NCCc3cc(O)c(O)cc32)cc1O (stereo not drawn)		ABTS scavenging		10 min, dark	IC50	4.93 µM
C[C@@H]1[C@H](O)[C@@H](C)/C=C/C=C/C=C/C=C/C=C/C=C/C=C/[C@H](O[C@@H]2O[C@H](C)[C@@H](O)[C@H](N)[C@@H]2O)C[C@@H]2O[C@](O)(C[C@@H](O)C[C@@H](O)[C@H](O)CC[C@@H](O)C[C@@H](O)CC(=O)O[C@H]1C)C[C@H](O)[C@H]2C(=O)O	Leishmania donovani	parasite growth	THP-1	72 h, intracellular, amastigote	IC50	0.6 µM
CCCCCCCCCCCCCCCCCCOc1cccc(CC(=O)OCCC[N+](C)(C)C)c1	NCI-H522	cell growth or viability, SRB		10 µM	inhibition	21.8%
CCCCC[C@H](O)/C=C/[C@@H]1[C@@H](C/C=C\CCCC(=O)O)[C@@H](O)C[C@H]1O	Leishmania donovani	parasite growth, resazurin		72 h, promastigote	IC50	> 100 µM
O=C1O[C@H]([C@@H](O)CO)C(O)=C1O		ABTS scavenging, absorbance			IC50	62.8 µM
CCCCCCCCCCCCCCCCOP(=O)([O-])OCC[N+](C)(C)C	Leishmania donovani	parasite growth	THP-1	72 h, intracellular, amastigote	IC50	3.78 µM
c1ccc(-c2ccc3c(c2)NC(C2Nc4cc(-c5ccccc5)ccc4O2)O3)cc1 (stereo not drawn)	Leishmania donovani	parasite growth, resazurin		72 h, promastigote	IC50	9.21 µM
COc1cc(C2NCCc3cc(O)c(O)cc32)ccc1O (stereo not drawn)		ABTS scavenging		10 min, dark	IC50	14 µM
CCOc1ccc(Nc2c3c(nc4ccccc24)CCC3)cc1	Leishmania donovani	parasite growth	THP-1	72 h, intracellular, amastigote	IC50	0.78 µM
